Rows were chosen to be rich in hits. Some 2.9% of all compounds tested hit in one or more screens of this group.
SENP6 block: inhibitors of human SENP6 protease; Q9GZR1; Recombinant SENP6 catalytic domain, aminoluciferin luminescence; inhibition, % at 10 µM; 330,000 compounds, 1.8% hits;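 active = inhibition above about 50% at the single tested dose, limit read from the data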;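 note: plate controls were DMSO wells with enzyme for no effect and DMSO wells lacking enzyme for full effect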
Apaf-1 inh: blocks human Apaf-1 apoptosome activity; O14727; reconstituted apoptosome caspase-3 activity, DEVD-Rh110 fluorescence; inhibition, % at 20 µM; AID 489030; 330,000 compounds, 0.71% hits; active = inhibition of at least 40% at 20 µM;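 note: plate controls were DMSO wells for no effect and DEVD-CHO caspase inhibitor wells for full effect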
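Material: cell-free apoptosome with Apaf-1, procaspase-3 and caspase-9; Buffer or medium: Hepes pH 7.5 with detergent and BSA; Reagent: cytochrome c trigger plus (Z-DEVD)2-Rh110 caspase-3 substrate; Times: compound with Apaf-1, dATP, procaspase-3 30 min, then 50 min reaction, room temperature; Technique: Rh110 fluorescence intensity.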
SENP7 block: blocks the human protease SENP7 | recombinant SENP7, Z-RLRGG-aminoluciferin luminescence, 40 min | Q9BQF6 | 330,000 compounds, 1.5% hits | inhibition, % at 5 µM;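 active = inhibition above about 50% at the single test dose, limit read from the data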;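 note: plate controls were DMSO with enzyme for no effect and no enzyme buffer wells for full effect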
SENP8 block-1: blocks human SENP8 cleavage of Nedd8 substrate | recombinant SENP8, Nedd8 substrate fluorescence | inhibition, % at 20 µM | 360,000 compounds, 0.64% hits | AID 602440; in the data active = inhibition mostly above about 40%, no sharp cut-off; inactive = mostly below about 27%
Target sequence (Q96LD8 whole entry, looked up): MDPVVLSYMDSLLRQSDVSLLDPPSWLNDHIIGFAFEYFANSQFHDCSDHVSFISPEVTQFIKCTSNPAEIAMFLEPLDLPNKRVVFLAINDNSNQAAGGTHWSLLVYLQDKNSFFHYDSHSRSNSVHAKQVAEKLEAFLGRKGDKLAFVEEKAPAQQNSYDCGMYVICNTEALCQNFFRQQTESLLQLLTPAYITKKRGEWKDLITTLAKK
SENP8 block-2: inhibitors of human SENP8 protease; Q96LD8; purified SENP8, Z-RLRGG-aminoluciferin cleavage, luminescence; inhibition, % at 10 µM; 330,000 compounds, 1.2% hits; AID 2540; in the data active = inhibition above about 50%
SENP1 inh: inhibitors of human SENP1 SUMO protease catalytic domain; Q9P0U3; recombinant SENP1 catalytic domain, CyPet-SUMO1-YPet FRET cleavage; inhibition, % at 10 µM; 360,000 compounds, 0.21% hits;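 active = inhibition at least 30% at 10 µM, raw YFP signal under a set limit, fluorescence ratio 0.5 to 1.5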;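 note: 0% = enzyme with DMSO and 100% = no enzyme wells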
Target sequence (Q9P0U3 419-644 limits assumed): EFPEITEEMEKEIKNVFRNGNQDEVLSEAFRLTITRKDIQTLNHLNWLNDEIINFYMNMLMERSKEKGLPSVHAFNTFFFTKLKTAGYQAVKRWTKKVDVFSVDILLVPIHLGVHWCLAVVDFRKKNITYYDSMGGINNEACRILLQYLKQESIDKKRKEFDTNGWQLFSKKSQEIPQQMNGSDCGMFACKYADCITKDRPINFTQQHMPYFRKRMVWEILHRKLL
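Assay system: hSENP1 catalytic domain, recombinant. Amount: SENP1 enzyme, 20 pM final. Schedule: 50 min reaction, RT, dark. Technique: FRET, CFP and YFP emission. Control set: no-enzyme wells low, DMSO-plus-enzyme wells high control.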
SENP8 confirm: confirmation of human SENP8 protease inhibitors | shares compounds with SENP7 block | Recombinant SENP8, Z-RLRGG-aminoluciferin luminescence, 60 min | inhibition, % at 12.5 µM | 6,200 compounds, 40% hits;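 active = mean inhibition across replicates above about 50%, limit read from the data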
SENP6 conf: confirmation of human SENP6 protease inhibitors | inhibition, % at 12.5 µM | shares compounds with SENP7 block | recombinant SENP6, Z-RLRGG-aminoluciferin luminescence | 6,200 compounds, 58% hits
SENP7 confirm: confirmation of human SENP7 protease inhibitors; shares compounds with SENP7 block; recombinant SENP7, Z-RLRGG-aminoluciferin luminescence, 40 min; inhibition, % at 12.5 µM; 6,200 compounds, 69% hits; AID 488917
Casp3 SENP sel: inhibits human caspase-3 in SENP selectivity test; inhibition, % at 12.5 µM; AID 488918; purified caspase-3, Z-DEVD-aminoluciferin luminescence, 60 min; 6,200 compounds, 60% hits; shares compounds with SENP7 block;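 active = mean inhibition above about 50%, limit read from the data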;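 note: plate controls were enzyme with DMSO for no effect and wells without caspase-3 for full effect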
Target sequence (P42574 28-227 limits assumed): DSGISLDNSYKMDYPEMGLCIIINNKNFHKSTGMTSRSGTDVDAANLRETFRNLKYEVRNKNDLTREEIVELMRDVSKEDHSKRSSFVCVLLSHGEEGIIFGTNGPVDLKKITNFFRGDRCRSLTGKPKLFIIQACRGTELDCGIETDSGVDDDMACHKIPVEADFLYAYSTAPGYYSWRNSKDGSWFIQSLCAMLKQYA
Luc interf: luminescence interference (SENP counter-screen) | shares compounds with SENP7 block | AID 488919 | 6,200 compounds, 39% hits | Pre-incubated SENP8/Z-RLRGG-aminoluciferin, luciferase luminescence interference | inhibition, % at 12.5 µM;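 active = mean inhibition above about 50% when retested at one dose, limit read from the data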;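 note: plate controls were DMSO wells with completed reaction for no effect and substrate without enzyme for full effect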
* = called active by the depositor; i = inactive; nt = no result given.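 Rule for the calls, unless noted: active = mean inhibition above about 50% in the one-dose retest (limit read from the data); inactive = the rest.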

SMILES	SENP6 block	Apaf-1 inh	SENP7 block	SENP8 block-1	SENP8 block-2	SENP1 inh	SENP8 confirm	SENP6 conf	SENP7 confirm	Casp3 SENP sel	Luc interf
CC(=O)Oc1ccc(/C=C2/Oc3ccccc3C2=O)cc1	87.2*	3.0	78.3*	-85.5	83.1*	-38.0	39.5	61.4*	44.3	70.8*	32.6
COc1ccccc1OCc1nc2ccccc2[nH]1	38.4	0.8	21.4	9.7	13.1	1.5	nt	nt	nt	nt	nt
COc1ccc(C(=O)NCc2ccc(-c3nc4ccccc4s3)cc2)cc1OC	-12.5	-7.4	3.2	-44.6	-0.1	0.2	nt	nt	nt	nt	nt
CCOc1ccc(NC(=O)Nc2nc3ccc(S(C)(=O)=O)cc3s2)cc1	-6.9	3.9	2.5	-36.3	1.6	1.0	nt	nt	nt	nt	nt
Cc1ccc(OCc2nc(-c3ccccc3)no2)cc1	56.3*	-6.8	31.9	10.1	11.6	1.7	16.5	24.2	64.7*	25.9	7.3
CSc1ccccc1C(=O)OCC(=O)NC1CC1	nt	nt	nt	7.6	nt	-0.2	nt	nt	nt	nt	nt
O=c1/c(=C\c2ccc(F)cc2)sc2n1CCCN=2	22.6	2.8	29.2	9.5	0.8	-12.3	nt	nt	nt	nt	nt
CCCC1=NN(c2ccc([N+](=O)[O-])cc2)C(=O)/C1=C/N(C)C	97.9*	1.4	98.9*	21.1	94.5*	0.6	94.9*	95.4*	101.2*	96.4*	96.0*
Cc1ccc2nc(-c3cccc(N)c3)[nH]c2c1	93.5*	-2.5	95.7*	i	88.2*	1.0	-25.2	91.4*	100.8*	95.4*	92.7*
O=C(N/N=C/c1ccsc1)c1ccc2ccccc2n1	-0.2	2.5	-0.3	-14.5	-3.2	2.1	nt	nt	nt	nt	nt
CCc1c(O)nc(SCC(=O)Nc2ccc(Cl)cc2)n(-c2ccccc2)c1=O	nt	nt	nt	7.7	nt	-1.5	nt	nt	nt	nt	nt
CC(C)CN(C(=O)COc1ccccc1C(=O)NCc1ccccc1)C1CCS(=O)(=O)C1 (stereo unspecified)	nt	nt	nt	17.0	nt	1.9	nt	nt	nt	nt	nt
COc1ccc(N=Cc2sc(O)c3ccccc23)cc1	61.5*	28.9	69.8*	-2.8	79.2*	-20.0	92.9*	92.2*	99.9*	73.2*	81.4*
CCN1/C(=C\c2ccc3cc(C)ccc3[n+]2CC)Sc2cc(C)c(C)cc21	nt	nt	nt	30.3	nt	49.0	nt	nt	nt	nt	nt
O=C(Nc1ccc2c(c1)CCC2)Nc1ccccc1F	96.4*	0.4	99.2*	4.8	91.9*	4.3	69.3*	95.4*	101.8*	92.3*	75.9*
O=C(NNC(=S)Nc1ccccc1Cl)c1ccccc1	64.6*	-2.1	91.4*	0.7	55.8*	3.2	15.7	21.5	27.6	28.1	34.2
O=C(CCCOc1ccccc1)N1CCCCC1	55.0*	-1.6	47.3	14.8	24.7	0.9	29.5	26.8	69.4*	78.7*	49.1
O=C(NCc1ccco1)c1ccccc1-c1nc(-c2ccc(F)cc2)no1	3.1	-0.5	0.3	6.8	-0.2	-1.5	nt	nt	nt	nt	nt
Cc1ccc(-c2nc(Nc3ccccc3)n[nH]2)cc1	50.6*	2.5	50.9*	-114.4	14.0	0.6	16.0	35.1	72.8*	21.9	25.3
Cc1cn([C@H](C(=O)NCCCCCCCCCCC(=O)N2CCN(C(=O)OC(C)(C)C)CC2)[C@@H](C)O)nn1	4.6	1.2	-2.2	17.9	4.5	-1.0	nt	nt	nt	nt	nt
COc1ccc(S(=O)(=O)N2CCOC2CNC(=O)C(=O)NCCCN2CCOCC2)cc1OC (stereo unspecified)	-1.7	5.4	-2.4	0.8	1.8	0.3	nt	nt	nt	nt	nt
Cc1ccc(Nc2nc(-c3cccnc3)cs2)cc1C	74.1*	15.2	58.0*	4.1	54.8*	4.5	9.8	67.5*	88.4*	35.5	12.9
c1ccc(-c2cc3ccccc3cn2)cc1	84.3*	9.7	91.1*	-29.1	81.6*	-3.5	65.4*	85.0*	96.5*	77.4*	39.1
CCc1ccc(NC(=O)CCC(=O)c2ccccc2)cc1	-28.3	9.2	-8.3	22.6	-19.4	0.5	nt	nt	nt	nt	nt
CCOc1ccc2nc(NC(=O)c3cnccn3)sc2c1	23.7	-0.7	73.9*	27.2	19.9	0.4	16.1	14.4	23.9	51.9*	14.4
SMILES	SENP6 block	Apaf-1 inh	SENP7 block	SENP8 block-1	SENP8 block-2	SENP1 inh	SENP8 confirm	SENP6 conf	SENP7 confirm	Casp3 SENP sel	Luc interf
Cc1ccc(C(=O)NC2CCCCC2)cc1S(=O)(=O)N1CCCC1	-1.2	13.9	4.4	4.0	1.0	-1.4	nt	nt	nt	nt	nt
Nc1ccc(OCc2ccccc2)cc1	23.8	-7.8	-0.3	0.9	3.5	2.6	nt	nt	nt	nt	nt
O=C(COC(=O)/C=C/c1ccc(OC(F)F)cc1)Nc1ccc2[nH]c(=O)[nH]c2c1	-2.3	-11.7	8.8	-5.5	6.1	-2.9	nt	nt	nt	nt	nt
COc1cccc(-c2cnc(C(O)c3ccc(Cl)c(Cl)c3)[nH]2)c1 (stereo unspecified)	nt	nt	nt	7.5	nt	-1.8	nt	nt	nt	nt	nt
CC(C)CC1COC(=O)N1 (stereo unspecified)	1.0	-4.8	-2.2	6.0	-3.5	-0.8	nt	nt	nt	nt	nt
Cc1cc(=O)oc2cc(OCC(=O)NCCc3c[nH]c4ccc(F)cc34)ccc12	-16.8	-13.3	-4.6	-34.5	10.5	1.7	nt	nt	nt	nt	nt
O=C(/C=C/Nc1ccccc1Br)c1ccccn1	96.9*	3.8	100.0*	-31.3	95.8*	-47.7	2.4	99.6*	103.2*	96.9*	89.3*
Clc1ccc2oc(SCc3cccnc3)nc2c1	-8.8	10.0	-6.1	13.2	-9.8	2.8	nt	nt	nt	nt	nt
O=C(Nc1sc2c(c1C(=O)O)CCCC2)c1cccc(Cl)c1	91.9*	15.2	38.5	-17.5	91.0*	3.4	96.2*	96.1*	99.4*	87.1*	95.7*
O=C(Nc1sc2c(c1C(=O)O)CCCCC2)c1ccccc1	99.5*	9.7	83.0*	-100.1	94.8*	0.0	97.3*	99.8*	103.4*	97.7*	98.5*
COc1ccc(Cc2c(-c3ccco3)nc3ccc(Cl)cn23)c(C)c1	nt	nt	nt	-41.1	nt	0.0	nt	nt	nt	nt	nt
O=C(CNc1ccc2ccccc2c1)N/N=C/c1ccc([N+](=O)[O-])o1	54.4*	10.6	12.5	-173.4	6.7	-19.1	-14.5	15.8	-1.5	-6.2	-9.2

Screens as filed in PubChem BioAssay.
